Measurements from publication PMC8992012 (Bioorganic & medicinal chemistry, 2021).

test system: NF-κB; assay: NF-κB activation using THP1-Blue NF-κB cells; format: cell-based, human; conditions: Homo sapiens, 20 h, read-out: NF-κB SEAP Compound alone % Activation
Method in brief: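 THP1-Blue NF-κB cells carry a stably integrated NF-κB-inducible SEAP. They were plated at 10^5 cells/well in RPMI with 10% FBS, penicillin, streptomycin and Normocin, then treated for 20 h with 5 μM test compound (0.5% DMSO final), alone or with LPS at 10 ng/mL. Supernatant SEAP was read colorimetrically at 630 nm. Signals were two-point normalized: baseline (vehicle or LPS) 100%, reference hit 200%.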

SMILES	activation at 5 µM
Cc1ccc(C)c(-c2csc(NC(=O)c3cccc(C(=O)N4CCCCC4)c3)n2)c1 [Compound 45d, N-(4-(2,5-dimethylphenyl)thiazol-2-yl)-3-(piperidine-1-carbonyl)benzamide]	100%
Cc1ccc(C)c(-c2csc(NC(=O)c3ccc(S(=O)(=O)NC4CCCCC4)cc3)n2)c1 [Compound 54e, 4-(N-cyclohexylsulfamoyl)-N-(4-(2,5-dimethylphenyl)thiazol-2-yl)benzamide]	100%
CCCN1CCN(S(=O)(=O)c2ccc(C(=O)Nc3nc(-c4cc(C)ccc4C)cs3)cc2)CC1 [Compound 54k, N-(4-(2,5-dimethylphenyl)thiazol-2-yl)-4-((4-propylpiperazin-1-yl)sulfonyl)benzamide]	100%

same assay, conditions: compound alone, 5 μM, 20h

SMILES	NF-κB activity (in words, SAR text to Table 1)
C#CCN(C(=O)c1ccc(S(=O)(=O)N2CCCCC2)cc1)c1nc(-c2cc(C)ccc2C)cs1 [Compound 34d, N-(4-(2,5-dimethylphenyl)thiazol-2-yl)-4-(piperidin-1-ylsulfonyl)-N-(prop-2-yn-1-yl)benzamide]	inactive
Cc1ccc(C)c(-c2csc(NC(=O)c3ccc(S(=O)(=O)N4CCCCC4)cn3)n2)c1 [Compound 42a, N-(4-(2,5-dimethylphenyl)thiazol-2-yl)-5-(piperidin-1-ylsulfonyl)picolinamide]	loss of activity
Cc1ccc(C)c(-c2csc(NC(=O)c3ccc(S(=O)(=O)N4CCCCC4)nc3)n2)c1 [Compound 42b, N-(4-(2,5-dimethylphenyl)thiazol-2-yl)-6-(piperidin-1-ylsulfonyl)nicotinamide]	loss of activity
Cc1ccc(C)c(-c2csc(NC(=O)c3ccc(S(=O)(=O)N4CCCCC4)s3)n2)c1 [Compound 42c, N-(4-(2,5-dimethylphenyl)thiazol-2-yl)-5-(piperidin-1-ylsulfonyl)thiophene-2-carboxamide]	loss of activity
Cc1ccc(C)c(-c2csc(NC(=O)c3ccc(S(=O)(=O)N4CCCCC4)c(Cl)c3)n2)c1 [Compound 42d, 3-chloro-N-(4-(2,5-dimethylphenyl)thiazol-2-yl)-4-(piperidin-1-ylsulfonyl)benzamide]	retained NF-κB activity
Cc1ccc(C)c(-c2csc(NC(=O)c3ccc(S(=O)(=O)N4CCCCC4)c(Br)c3)n2)c1 [Compound 42e, 3-bromo-N-(4-(2,5-dimethylphenyl)thiazol-2-yl)-4-(piperidin-1-ylsulfonyl)benzamide]	retained NF-κB activity
Cc1ccc(C)c(-c2csc(NC(=O)c3ccc(S(=O)(=O)N4CCCCC4)c([N+](=O)[O-])c3)n2)c1 [Compound 42f, N-(4-(2,5-dimethylphenyl)thiazol-2-yl)-3-nitro-4-(piperidin-1-ylsulfonyl)benzamide]	decline in activity
COc1cc(C(=O)Nc2nc(-c3cc(C)ccc3C)cs2)ccc1S(=O)(=O)N1CCCCC1 [Compound 42g, N-(4-(2,5-dimethylphenyl)thiazol-2-yl)-3-methoxy-4-(piperidin-1-ylsulfonyl)benzamide]	decline in activity
Cc1ccc(C)c(-c2csc(NC(=O)c3ccc(S(=O)(=O)N4CCCCC4)cc3Cl)n2)c1 [Compound 42h, 2-chloro-N-(4-(2,5-dimethylphenyl)thiazol-2-yl)-4-(piperidin-1-ylsulfonyl)benzamide]	significantly dropped
Cc1ccc(C)c(-c2csc(NC(=O)c3ccc(S(=O)(=O)N4CCCCC4)cc3Br)n2)c1 [Compound 42i, 2-bromo-N-(4-(2,5-dimethylphenyl)thiazol-2-yl)-4-(piperidin-1-ylsulfonyl)benzamide]	significantly dropped
COc1cc(S(=O)(=O)N2CCCCC2)ccc1C(=O)Nc1nc(-c2cc(C)ccc2C)cs1 [Compound 42j, N-(4-(2,5-dimethylphenyl)thiazol-2-yl)-2-methoxy-4-(piperidin-1-ylsulfonyl)benzamide]	significantly dropped
Cc1ccc(C)c(-c2csc(NC(=O)c3ccc(S(=O)(=O)N4CCCCC4)c(N)c3)n2)c1 [Compound 42k, 3-amino-N-(4-(2,5-dimethylphenyl)thiazol-2-yl)-4-(piperidin-1-ylsulfonyl)benzamide]	decline in activity
Cc1ccc(C)c(-c2csc(NC(=O)c3ccc(SC4CCCCC4)cc3)n2)c1 [Compound 45a, 4-(cyclohexylthio)-N-(4-(2,5-dimethylphenyl)thiazol-2-yl)benzamide]	none of these modifications at site E was tolerated
Cc1ccc(C)c(-c2csc(NC(=O)c3ccc(S(=O)(=O)C4CCCCC4)cc3)n2)c1 [Compound 45b, 4-(cyclohexylsulfonyl)-N-(4-(2,5-dimethylphenyl)thiazol-2-yl)benzamide]	none of these modifications at site E was tolerated
Cc1ccc(C)c(-c2csc(NC(=O)c3ccc(C(=O)N4CCCCC4)cc3)n2)c1 [Compound 45c, N-(4-(2,5-dimethylphenyl)thiazol-2-yl)-4-(piperidine-1-carbonyl)benzamide]	none of these modifications at site E was tolerated
Cc1ccc(C)c(-c2csc(NC(=O)c3cccc(C(=O)N4CCCCC4)c3)n2)c1 [Compound 45d, N-(4-(2,5-dimethylphenyl)thiazol-2-yl)-3-(piperidine-1-carbonyl)benzamide]	none of these modifications at site E was tolerated

SMILES	NF-κB activity (in words, SAR text to Table 1)
Cc1ccc(C)c(-c2csc(NS(=O)(=O)c3ccc(C(=O)N4CCCCC4)cc3)n2)c1 [Compound 51, N-(4-(2,5-dimethylphenyl)thiazol-2-yl)-4-(piperidine-1-carbonyl)benzenesulfonamide]	inactive
CCCN(CC)S(=O)(=O)c1ccc(C(=O)Nc2nc(-c3cc(C)ccc3C)cs2)cc1 [Compound 54a, N-(4-(2,5-dimethylphenyl)thiazol-2-yl)-4-(N-ethyl-N-propylsulfamoyl)benzamide]	active
CCCN(CCC)S(=O)(=O)c1ccc(C(=O)Nc2nc(-c3cc(C)ccc3C)cs2)cc1 [Compound 54b, N-(4-(2,5-dimethylphenyl)thiazol-2-yl)-4-(N,N-dipropylsulfamoyl)benzamide]	active
CCCCN(CCCC)S(=O)(=O)c1ccc(C(=O)Nc2nc(-c3cc(C)ccc3C)cs2)cc1 [Compound 54c, 4-(N,N-dibutylsulfamoyl)-N-(4-(2,5-dimethylphenyl)thiazol-2-yl)benzamide]	lost activity
CCN(c1ccccc1)S(=O)(=O)c1ccc(C(=O)Nc2nc(-c3cc(C)ccc3C)cs2)cc1 [Compound 54d, N-(4-(2,5-dimethylphenyl)thiazol-2-yl)-4-(N-ethyl-N-phenylsulfamoyl)benzamide]	inactive
Cc1ccc(C)c(-c2csc(NC(=O)c3ccc(S(=O)(=O)NC4CCCCC4)cc3)n2)c1 [Compound 54e, 4-(N-cyclohexylsulfamoyl)-N-(4-(2,5-dimethylphenyl)thiazol-2-yl)benzamide]	inactive
Cc1ccc(C)c(-c2csc(NC(=O)c3ccc(S(=O)(=O)N4CCN(C(=O)OC(C)(C)C)CC4)cc3)n2)c1 [Compound 54f, tert-butyl 4-((4-((4-(2,5-dimethylphenyl)thiazol-2-yl)carbamoyl)phenyl)sulfonyl)piperazine-1-carboxylate]	inactive
CCOC1CCN(S(=O)(=O)c2ccc(C(=O)Nc3nc(-c4cc(C)ccc4C)cs3)cc2)CC1 [Compound 54g, N-(4-(2,5-dimethylphenyl)thiazol-2-yl)-4-((4-ethoxypiperidin-1-yl)sulfonyl)benzamide]	very potent
Cc1ccc(C)c(-c2csc(NC(=O)c3ccc(S(=O)(=O)N4CCNCC4)cc3)n2)c1 [Compound 54i, N-(4-(2,5-dimethylphenyl)thiazol-2-yl)-4-(piperazin-1-ylsulfonyl)benzamide]	inactive
CC(=O)N1CCN(S(=O)(=O)c2ccc(C(=O)Nc3nc(-c4cc(C)ccc4C)cs3)cc2)CC1 [Compound 54j, 4-((4-acetylpiperazin-1-yl)sulfonyl)-N-(4-(2,5-dimethylphenyl)thiazol-2-yl)benzamide]	inactive
CCCN1CCN(S(=O)(=O)c2ccc(C(=O)Nc3nc(-c4cc(C)ccc4C)cs3)cc2)CC1 [Compound 54k, N-(4-(2,5-dimethylphenyl)thiazol-2-yl)-4-((4-propylpiperazin-1-yl)sulfonyl)benzamide]	inactive
CCCC1CCN(S(=O)(=O)c2ccc(C(=O)Nc3nc(-c4cc(C)ccc4Br)cs3)cc2)CC1 [Compound 55, N-(4-(2-bromo-5-methylphenyl)thiazol-2-yl)-4-((4-propylpiperidin-1-yl)sulfonyl)benzamide]	retained NF-κB activity
CCCC#Cc1sc(NC(=O)c2ccc(S(=O)(=O)N3CCC(CCC)CC3)cc2)nc1-c1cc(C)ccc1C [Compound 57, N-(4-(2,5-dimethylphenyl)-5-(pent-1-yn-1-yl)thiazol-2-yl)-4-((4-propylpiperidin-1-yl)sulfonyl)benzamide]	significant loss of activity
CCCC#Cc1sc(NC(=O)c2ccc(S(=O)(=O)N3CCCCC3)cc2)nc1-c1cc(C)ccc1Br [Compound 60, N-(4-(2-bromo-5-methylphenyl)-5-(pent-1-yn-1-yl)thiazol-2-yl)-4-(piperidin-1-ylsulfonyl)benzamide]	retained NF-κB activity
CCCC#Cc1sc(NC(=O)c2ccc(S(=O)(=O)N3CCC(CCC)CC3)cc2)nc1-c1cc(C)ccc1Br [Compound 61, N-(4-(2-bromo-5-methylphenyl)-5-(pent-1-yn-1-yl)thiazol-2-yl)-4-((4-propylpiperidin-1-yl)sulfonyl)benzamide]	significant loss of activity

same assay, conditions: in presence of LPS, compared to compound 1

SMILES	NF-κB induction in the presence of LPS (in words, Fig. 6)
Cc1ccc(N=[N+]=[N-])cc1-c1csc(NC(=O)c2ccc(S(=O)(=O)N3CCCCC3)cc2)n1 [Compound 63, N-(4-(5-azido-2-methylphenyl)thiazol-2-yl)-4-(piperidin-1-ylsulfonyl)benzamide]	retained activity
Cc1ccc(N=[N+]=[N-])c(-c2csc(NC(=O)c3ccc(S(=O)(=O)N4CCCCC4)cc3)n2)c1 [Compound 66, N-(4-(2-azido-5-methylphenyl)thiazol-2-yl)-4-(piperidin-1-ylsulfonyl)benzamide]	inactive
